Our source for the Inhibition, inhibition and Relative potency values is ChEMBL document CHEMBL1121800, “Fibrin Polymerization. 1. Alkylating peptide inhibitors of fibrin polymerization” (1981).

What all share (type): functional
Assay [1] is described as follows: Compound was evaluated for its ability to inhibit the thrombin-initiated clotting time of citreated human plasma. More on the design: concentration or dose not given beside the values. The method in brief:
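Bovine thrombin in saline, dosed to give a 20 s clot, added to 200 µL citrated human plasma plus 100 µL saline containing peptide at 37 °C. Time to first clot recorded. Chlorambucil peptides came from DMSO stock diluted in saline; optional 15 min, 4 °C preincubation with plasma or thrombin. Molar activity from dose-response slope versus reference, with molarity from amino acid analysis.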

For assay [2], the target named is Prothrombin (Homo sapiens) (UniProt P00734). Kind of assay: Compound was evaluated for its ability to inhibit thrombin catalyzed amidolysis. Particulars: concentration not given here. The method in brief:
(§1)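 Thrombin (0.5 unit) at 37 °C with 0.25 mL of 1 mM Tos-Gly-Pro-Arg-p-nitroanilide, 0.25 mL saline containing 2 mg/mL peptide, and 1.5 mL saline. Chromophore read at 405 nm. Where indicated, peptide and thrombin were preincubated 15 min at 4 °C before substrate addition.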

The species named for the next assay is Homo sapiens. Nature of the assay: Compound was evaluated for its ability to inhibit fibrin polymerization. Particulars: dose or concentration not given here. Set-up: concentration or dose not given beside the values. In a few lines: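 Fibrin monomer from human fibrinogen (8.3 mg protein/mL solution) diluted into phosphate buffer (80 mM, pH 6.3) containing peptide; reaggregation followed at 350 nm. Optional preincubation: peptide in 1 M NaBr/0.05 M NaOAc pH 5.3 with monomer, 15 min, room temperature, before buffer addition. Molar activity from linear dose-response slope versus reference tetrapeptide, averaged values.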

Assay [3] addresses Prothrombin (Homo sapiens) (UniProt P00734). Nature of the assay: Compound was evaluated for its ability to inhibit thrombin catalyzed amidolysis. More on the design: concentration or dose not given beside the values. The settings on record: concentration not given here. The method in brief: as §1
Assay [4] can be described thus: Relative potency was determined.

SMILES strings stand for the structures. Where a SMILES comes first, the peptide text is derived from it. [ ]: non-standard residue; d: D form. The star is where a group is joined. Phe(4-NO2) = N[C@@H](Cc1ccc([N+](=O)[O-])cc1)C(=O)O; Chlorambucil = O=C(CCCc1ccc(N(CCCl)CCCl)cc1)*; Phe(4-NH2) = Nc1ccc(C[C@H](N)C(=O)O)cc1

With `N=C(N)NCCC[C@H](NC(=O)[C@@H]1CCCN1C(=O)CCCc1ccc(N(CCCl)CCCl)cc1)C(=O)N1CCC[C@H]1C(=O)O`, the Inhibition in assay [1] is 0%. The same measure, in the same setting: for `N=C(N)NCCC[C@H](NC(=O)CCCc1ccc(N(CCCl)CCCl)cc1)C(=O)N1CCC[C@H]1C(=O)O` the value was 0%.

In assay [1], `NCC(=O)N1CCC[C@H]1C(=O)N[C@@H](CCCN=C(N)N)C(=O)N1CCC[C@H]1C(=O)O` showed an Inhibition of 100%. The inhibition in assay [2] was 0%; in the assay listed under Homo sapiens, 100%. With `N=C(N)NCCC[C@H](NC(=O)[C@@H]1CCCN1C(=O)CNC(=O)CCCc1ccc(N(CCCl)CCCl)cc1)C(=O)N1CCC[C@H]1C(=O)O` (Chlorambucil-GPRP-OH), the Inhibition in assay [1] is given as 0%. As to `NCC(=O)N1CCC[C@H]1C(=O)N[C@@H](CCCN=C(N)N)C(=O)N1CCC[C@H]1C(=O)N[C@@H](Cc1ccc(N)cc1)C(=O)O` (H-GPRP[Phe(4-NH2)]-OH), the Inhibition in assay [1] was 81%. For the same compound, the inhibition in assay [3] came out at 0%; in the assay listed under Homo sapiens, 105%. Regarding `NCC(=O)N1CCC[C@H]1C(=O)N[C@@H](CCCN=C(N)N)C(=O)N[C@@H](Cc1ccc(N)cc1)C(=O)O` (H-GPR[Phe(4-NH2)]-OH), in assay [1], the Inhibition is 5%. This compound also gave a Relative potency in assay [4] of 0.22. The inhibition in assay [3] is 0%; in the assay filed under Homo sapiens it was 22%. The compound `NCC(=O)N1CCC[C@H]1C(=O)N[C@@H](Cc1ccc([N+](=O)[O-])cc1)C(=O)N1CCC[C@H]1C(=O)O` (H-GP[Phe(4-NO2)]P-OH) yielded an Inhibition in assay [1] of 0%. For the same compound, in assay [3], the inhibition stood at 0%. Regarding `NCC(=O)N[C@@H](Cc1ccc([N+](=O)[O-])cc1)C(=O)N[C@@H](CCCN=C(N)N)C(=O)N1CCC[C@H]1C(=O)O` (H-G[Phe(4-NO2)]RP-OH), in assay [1], the Inhibition is 10%. In assay [3], the inhibition was 0%. `NCC(=O)N1CCC[C@H]1C(=O)N[C@@H](CCCN=C(N)N)C(=O)N[C@@H](Cc1ccc([N+](=O)[O-])cc1)C(=O)O` (stereo in doubt; 9) [listing 1 of 2 here] yielded an Inhibition in assay [1] of 2%. Regarding `NCC(=O)N1CCC[C@H]1C(=O)N[C@@H](CCCN=C(N)N)C(=O)N[C@@H](Cc1ccc([N+](=O)[O-])cc1)C(=O)O` (stereo in doubt; 9) [listing 2 of 2 here], the inhibition (in assay [3]; in the assay filed under Homo sapiens) was 0% throughout.

On to `NCC(=O)N1CCC[C@H]1C(=O)N[C@@H](CCCN=C(N)N)C(=O)N1CCC[C@H]1C(=O)N[C@@H](Cc1ccc([N+](=O)[O-])cc1)C(=O)O` (stereo in doubt; 10) [listing 1 of 2 here], for which the Inhibition in assay [1] worked out at 73%. In turn, `NCC(=O)N1CCC[C@H]1C(=O)N[C@@H](CCCN=C(N)N)C(=O)N1CCC[C@H]1C(=O)N[C@@H](Cc1ccc([N+](=O)[O-])cc1)C(=O)O` (stereo in doubt; 10) [listing 2 of 2 here] returned a Relative potency in assay [4] of 0.83. Further, the inhibition came out at 0% in assay [3] and 88% in the assay listed under Homo sapiens.

In assay [1], `NCC(=O)N1CCC[C@H]1C(=O)N[C@@H](CCCN=C(N)N)C(=O)N[C@@H](Cc1ccc([N+](=O)[O-])cc1)C(=O)O` (stereo in doubt; 19) [listing 1 of 2 here] gave an Inhibition of 14%. For `NCC(=O)N1CCC[C@H]1C(=O)N[C@@H](CCCN=C(N)N)C(=O)N[C@@H](Cc1ccc([N+](=O)[O-])cc1)C(=O)O` (stereo in doubt; 19) [listing 2 of 2 here], in assay [3], the inhibition came to 0%.

On to `NCC(=O)N1CCC[C@H]1C(=O)N[C@@H](CCCN=C(N)N)C(=O)N1CCC[C@H]1C(=O)N[C@@H](Cc1ccc([N+](=O)[O-])cc1)C(=O)O` (stereo in doubt; 20), for which, in assay [3], the inhibition is 0%.
